ChEMBL document CHEMBL1135780, “6-Chloro-3-alkylamino-4H-thieno[3,2-e]-1,2,4-thiadiazine 1,1-dioxide derivatives potently and selectively activate ATP sensitive potassium channels of pancreatic beta-cells” (J Med Chem, 2002)

Tests used:
[1] = Oral bioavailability in rat (Sprague-Dawley); type: ADME, organism-based; settings: Sprague-Dawley, in vivo
How it was run: (§1)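 Cassette dosing, two compounds per cassette, in Sprague–Dawley rats of about 180 g, n = 2. iv doses 0.5 or 0.89 mg/kg; oral doses 1.89 or 2.0 mg/kg. Vehicle 0.1 M potassium phosphate pH 8.0, or PEG 300 based. Heart-puncture sampling, one rat per point. Plasma levels by LC/MS/MS; noncompartmental analysis.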

[2] = Acid dissociation constant was determined; type: ADME
How it was run: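 Potentiometric titration from pH 2 to 10.5 in 80% MeOH cosolvent. Three titrations on the same sample, with 0.15 M KCl added before the second. psKa values extrapolated to 0% cosolvent by Yasuda–Shedlovsky.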

[3] = Half life after oral administration to Sprague-Dawley rats; type: ADME, organism-based; settings: rat, in vivo; how it was run: as §1
[4] = Partition coefficient (logP); type: physicochemical; settings: octanol/water
[5] = system: Beta-TC6; experiment: Percentage insulin release in vitro in beta-TC6 cells; type: functional; settings: Mus musculus
How it was run: (§2)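 βTC6 cells, 5 × 10⁴/well, grown 3 days in DMEM + 10% FCS, 11 mM glucose, 20 mM Hepes. Washed twice in NN buffer with 0.1% BSA, preincubated 60 min, then 3 h with 22 mM glucose, 0.1 mM IBMX and serial compound dilutions. Insulin in supernatant measured by in-house ELISA (guinea pig anti-insulin, rat insulin standard). Reference compound as positive control.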

[6] = system: Beta-TC6; experiment: Ability to inhibit the release of insulin from the mouse beta-TC6 cell line; type: functional, cell-based; how it was run: as §2
[7] = Changes in potassium fluxes assessed in the glucose responsive insulin-producing murine cell line beta-TC3; type: functional, cell-based, Mus musculus
How it was run: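 βTC3 membrane potential read as DiBAC4(3) fluorescence at 0.01, 0.1, 1, 10 and 100 µM, four wells each. Signal normalized to each well's initial value and expressed as fractional fluorescence change over 45 min incubation. EC50 from four-parameter nonlinear fit; mean ± SEM of at least three independent experiments.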

[8] = species: Rattus norvegicus; experiment: Maximum change in MAP in rat; type: functional
How it was run: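 Anaesthetized male Sprague–Dawley rats given 3 mg/kg iv bolus (0.3 mg/kg for one compound) in 0.15% NaOH/saline via jugular cannula. Maximal percent change in mean arterial pressure over 5 min after dosing; mean ± SEM, 2–4 animals.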

[9] = species: Rattus norvegicus; experiment: Vasodilation effects on Wistar rat mesenteric arteries precontracted with phenylephrine; type: functional
[10] = species: Rattus norvegicus; experiment: Ability to relax phenylephrine-contracted rat aorta rings; type: functional
[11] = species: Rattus norvegicus; experiment: Inhibition of glucose-stimulated insulin release from Wistar rat islets; type: functional
How it was run: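 Isolated rat islets held overnight in RPMI, 10% FCS, 11 mM glucose, then 10 islets/well overnight in DMEM, 10% FCS, 3 mM glucose. Run like the βTC6 assay (60 min NN buffer preincubation, 3 h with 22 mM glucose and serial dilutions) without IBMX. Insulin by in-house ELISA.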

[12] = species: Rattus norvegicus; experiment: Reduction in plasma insulin in 30 min post-injection in rat; type: functional; set-up: concentration or dose not given beside the values
How it was run: (§3)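 Postprandial male Sprague–Dawley rats, 280–320 g, under Hypnorm/Dormicum at 37 °C. 3 mg/kg iv bolus over 20 s via jugular cannula (0.3 mg/kg for one compound), dissolved in 0.15% NaOH and saline. Blood taken every 5–10 min from 15 min pre- to 30 min postinjection. Plasma insulin by ELISA, as % reduction from pre-dose level. 2–4 animals.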

[13] = species: Rattus norvegicus; experiment: Maximum reduction in plasma insulin in rat; type: functional; how it was run: as §3
[14] = target: T1, Sulfonylurea receptor 1, Kir6.2 (Homo sapiens, UniProt Q09428+Q14654); experiment: Inhibition of [3H]glibenclamide binding to HEK293 cells co-expressing human Sulfonylurea receptor SUR1 and Inward rectifier K+ channel Kir6.2 at high affinity state with 2 mM MgATP; type: cell-based
T1 sequence (Q14654 whole entry): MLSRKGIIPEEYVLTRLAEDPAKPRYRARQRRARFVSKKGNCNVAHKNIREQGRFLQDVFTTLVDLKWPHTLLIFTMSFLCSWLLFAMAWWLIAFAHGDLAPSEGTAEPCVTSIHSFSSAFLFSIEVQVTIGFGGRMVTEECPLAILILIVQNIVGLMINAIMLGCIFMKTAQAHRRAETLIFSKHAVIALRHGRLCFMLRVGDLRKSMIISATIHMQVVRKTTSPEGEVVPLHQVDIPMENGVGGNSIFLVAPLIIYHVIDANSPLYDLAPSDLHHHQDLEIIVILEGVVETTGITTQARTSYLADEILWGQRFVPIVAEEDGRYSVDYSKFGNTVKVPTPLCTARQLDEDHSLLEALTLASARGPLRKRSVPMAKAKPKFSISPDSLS
T1 sequence (Q09428 whole entry): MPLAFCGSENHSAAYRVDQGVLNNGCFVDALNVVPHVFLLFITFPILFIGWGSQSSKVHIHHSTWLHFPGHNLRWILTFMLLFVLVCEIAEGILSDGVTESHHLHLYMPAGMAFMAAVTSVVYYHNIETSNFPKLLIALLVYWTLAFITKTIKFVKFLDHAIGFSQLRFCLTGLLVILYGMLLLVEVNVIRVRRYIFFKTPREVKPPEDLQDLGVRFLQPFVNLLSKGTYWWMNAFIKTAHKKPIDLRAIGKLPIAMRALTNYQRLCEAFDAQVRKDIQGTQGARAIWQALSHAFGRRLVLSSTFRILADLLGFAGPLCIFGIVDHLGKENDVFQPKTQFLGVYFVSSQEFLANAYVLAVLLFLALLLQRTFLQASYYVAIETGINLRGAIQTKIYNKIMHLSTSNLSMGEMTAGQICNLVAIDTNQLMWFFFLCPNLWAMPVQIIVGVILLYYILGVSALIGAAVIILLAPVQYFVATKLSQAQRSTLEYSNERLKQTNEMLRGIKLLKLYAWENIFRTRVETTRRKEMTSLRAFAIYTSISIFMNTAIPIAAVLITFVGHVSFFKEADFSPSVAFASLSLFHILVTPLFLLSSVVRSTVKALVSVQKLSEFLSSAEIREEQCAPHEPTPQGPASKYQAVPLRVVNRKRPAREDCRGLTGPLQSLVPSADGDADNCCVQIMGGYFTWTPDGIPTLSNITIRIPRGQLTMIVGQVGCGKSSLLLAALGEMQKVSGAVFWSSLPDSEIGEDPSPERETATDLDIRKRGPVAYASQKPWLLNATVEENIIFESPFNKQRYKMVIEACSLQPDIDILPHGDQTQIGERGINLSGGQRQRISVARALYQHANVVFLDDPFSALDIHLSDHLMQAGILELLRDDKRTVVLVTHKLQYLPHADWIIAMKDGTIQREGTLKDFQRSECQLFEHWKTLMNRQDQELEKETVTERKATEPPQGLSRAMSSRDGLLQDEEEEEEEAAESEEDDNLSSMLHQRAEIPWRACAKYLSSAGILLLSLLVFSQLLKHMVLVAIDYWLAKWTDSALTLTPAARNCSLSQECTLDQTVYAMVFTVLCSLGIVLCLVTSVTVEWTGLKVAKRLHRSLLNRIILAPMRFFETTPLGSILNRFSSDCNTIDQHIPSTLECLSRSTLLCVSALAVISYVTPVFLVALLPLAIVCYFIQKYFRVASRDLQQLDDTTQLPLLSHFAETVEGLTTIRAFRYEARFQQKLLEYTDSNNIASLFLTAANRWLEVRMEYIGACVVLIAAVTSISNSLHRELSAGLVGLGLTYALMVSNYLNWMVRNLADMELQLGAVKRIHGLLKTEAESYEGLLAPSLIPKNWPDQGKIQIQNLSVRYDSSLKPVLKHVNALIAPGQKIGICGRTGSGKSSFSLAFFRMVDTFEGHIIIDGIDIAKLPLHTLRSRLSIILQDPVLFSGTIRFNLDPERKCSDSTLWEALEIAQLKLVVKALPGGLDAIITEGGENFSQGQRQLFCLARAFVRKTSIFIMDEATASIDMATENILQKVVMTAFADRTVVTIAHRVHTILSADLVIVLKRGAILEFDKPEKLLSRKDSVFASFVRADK

[15] = target: T1, Sulfonylurea receptor 1, Kir6.2; experiment: Inhibition of [3H]glibenclamide binding to HEK293 cells co-expressing human Sulfonylurea receptor SUR1 and Inward rectifier K+ channel Kir6.2 at low affinity state with 2 mM MgATP; type: cell-based
[16] = target: T1, Sulfonylurea receptor 1, Kir6.2; experiment: (§4) Inhibition of [3H]glibenclamide binding to HEK293 cells co-expressing human Sulfonylurea receptor SUR1 and Inward rectifier K+ channel Kir6.2 without ATP; type: cell-based
[17] = LogD for water and octanol distribution coefficient at pH 7.4; type: physicochemical
How it was run: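 Three titrations on one sample, with 1.00 mL then 10.00 mL octanol added before the second and third. Aqueous pKa used in refinement; combined multiset gives LogD at pH 7.4.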

[18] = system: Beta-TC6; experiment: Maximum inhibition of glucose stimulated insulin release from mouse beta-TC6 cells at 10 uM in vitro.; type: functional
[19] = target: T1, Sulfonylurea receptor 1, Kir6.2; experiment: as §4; type: cell-based; remark: listed apart in the source
How it was run: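 Membranes from HEK293 cells stably expressing human SUR1/Kir6.2 (100 µg/mL protein) incubated 1 h at 37 °C with 1 nM [3H]glibenclamide in 30 mM HEPES pH 7.4, here without MgCl2 and ATP. Nonspecific binding with 10 µM glipizide. Rapid filtration, scintillation counting; IC50 by one- or two-site sigmoid nonlinear regression.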

[20] = species: Rattus norvegicus; experiment: Effective concentration required for relaxation of the rat aorta rings; type: functional

| Structure (SMILES) | bioavailability [1] | pKa [2] | half-life [3] | logP [4] | IC50 [6] | EC50 [7] | EC50 [9] | EC50 [10] | IC50 [11] | IC50 [14] | IC50 [15] | IC50 [16] | logD [17] | IC50 [19] | EC50 [20] | Emax [5] | Change [8] | Reduction [12] | Reduction [13] | Emax at 10 µM [18] |
| --- | --- | --- | --- | --- | --- | --- | --- | --- | --- | --- | --- | --- | --- | --- | --- | --- | --- | --- | --- | --- |
| O=S1(=O)NC(NC2CCCC2)=Nc2cc(Cl)sc21 | – | – | – | – | 1.15 µM | 0.4 µM | 10.8 µM | > 300 µM | 0.44 µM | – | – | – | – | – | – | 67% | 29% | 22% | 99% | – |
| CCCNC1=NS(=O)(=O)c2sc(Cl)cc2N1 | 69% | 8.23 | 1.2 h | 2.49 | 2.4 µM | 2 µM | 23.3 µM | 64.7 µM | 0.7 µM | 2.27 µM | 584 µM | 924 µM | 2.42 | – | – | 65% | 13% | 16% | 100% | 65% |
| O=S1(=O)NC(NC2CCC2)=Nc2cc(Cl)sc21 | 49% | – | 1.88 h | – | 0.49 µM | 1.4 µM | 38.6 µM | 27 µM | 0.05 µM | 0.12 µM | 146 µM | 943 µM | – | – | – | 78% | 5% | 100% | 100% | – |
| O=S1(=O)NC(NC2CC2)=Nc2cc(Cl)sc21 | – | – | – | – | 7.38 µM | > 30 µM | – | 28.2 µM | – | – | – | – | – | – | – | – | – | – | – | 37% |
| CCCCCCCCNC1=NS(=O)(=O)c2sc(Cl)cc2N1 | – | – | – | – | 1.5 µM | 0.5 µM | – | 176 µM | – | – | – | – | – | – | – | – | – | – | – | 76% |
| CC1(NC2=NS(=O)(=O)c3sc(Cl)cc3N2)CCCCC1 | – | – | – | – | 5.33 µM | 1 µM | – | 1.4 µM | – | – | – | – | – | – | – | – | – | – | – | 62% |
| CC(C)[C@H](C)NC1=NS(=O)(=O)c2sc(Cl)cc2N1 | – | – | – | – | 0.56 µM | 14 µM | – | > 300 µM | – | – | – | – | – | – | – | – | – | – | – | 80% |
| CC[C@H](C)NC1=NS(=O)(=O)c2sc(Cl)cc2N1 | 49% | 8.42 | 0.967 h | – | 0.41 µM | 0.8 µM | 19.2 µM | 51 µM | 0.07 µM | 0.46 µM | 309 µM | – | – | 420 µM | – | 79% | -7% | 94% | 96% | – |
| CC(C)[C@@H](C)NC1=NS(=O)(=O)c2sc(Cl)cc2N1 | – | – | – | – | 1.01 µM | 0.3 µM | – | 75.3 µM | – | – | – | – | – | – | – | – | – | – | – | 62% |
| CCNC1=NS(=O)(=O)c2sc(Cl)cc2N1 | – | – | – | – | 1.9 µM | 9 µM | – | 136 µM | – | – | – | – | – | – | 136 µM | – | – | – | – | 74% |

The next compounds have a lower IC50 [6] than those just listed; values first:

| bioavailability [1] | pKa [2] | half-life [3] | logP [4] | IC50 [6] | EC50 [7] | EC50 [9] | EC50 [10] | IC50 [11] | IC50 [14] | IC50 [15] | IC50 [16] | logD [17] | IC50 [19] | EC50 [20] | Structure (SMILES) | Emax [5] | Change [8] | Reduction [12] | Reduction [13] | Emax at 10 µM [18] |
| --- | --- | --- | --- | --- | --- | --- | --- | --- | --- | --- | --- | --- | --- | --- | --- | --- | --- | --- | --- | --- |
| – | – | – | – | 0.24 µM | > 100 µM | – | 8 µM | – | – | – | – | – | – | – | CCC(CC)CNC1=NS(=O)(=O)c2sc(Cl)cc2N1 | – | – | – | – | 38% |
| 65% | 8.35 | 2.73 h | 1.84 | 0.23 µM | 0.6 µM | 6.2 µM | 266 µM | 0.18 µM | 0.34 µM | 187 µM | 554 µM | 1.63 | – | – | CC(C)NC1=NS(=O)(=O)c2sc(Cl)cc2N1 | 85% | -19% | 96% | 96% | – |
| – | – | – | – | 0.16 µM | 1.3 µM | – | 65 µM | – | – | – | – | – | – | – | CCC(C)NC1=NS(=O)(=O)c2sc(Cl)cc2N1 (configuration not stated) | – | – | – | – | 74% |
| 47% | – | 1.65 h | – | 0.03 µM | 0.2 µM | 29.4 µM | 11.8 µM | 0.02 µM | 0.18 µM | 375 µM | 899 µM | – | – | – | CCC(C)(C)NC1=NS(=O)(=O)c2sc(Cl)cc2N1 | 82% | -34% | 77% | 87% | – |
| – | – | – | – | 0.02 µM | 0.014 µM | 7.2 µM | 6.5 µM | 0.01 µM | 0.003 µM | 10.8 µM | 859 µM | – | – | – | CC1(NC2=NS(=O)(=O)c3sc(Cl)cc3N2)CCC1 | 91% | -48% | 76% | 82% | – |
